Assay results taken from ChEMBL document CHEMBL1130212, “Synthesis and structure-activity relationships of 6,7-benzomorphan derivatives as antagonists of the NMDA receptor-channel complex” (J Med Chem, 1997).

How the values were obtained:
[1] = test system: Mus musculus; test: Effective dose at which half of the mice were protected against the lethality induced by 200 mg/kg NMDA.; format: functional; details: read-out: ID50 (the source's name)
How it was run: (§1)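 Male mice (20 to 30 g), groups of five, given test compound s.c. (0.01 mL/g) at different doses; NMDA 200 mg/kg i.p. 15 min later. Each mouse observed 20 min in an individual jar; percentage dying recorded. ID50 from log-probit analysis of four doses, or mean ± SEM of up to four independent experiments.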

[2] = molecular target: Glutamate NMDA receptor; test: Inhibition of [3H]MK-801 binding to N-methyl-D-aspartate glutamate receptor in rat brain cortical membranes.; format: cell membranes, Membrane
[3] = molecular target: Mu-type opioid receptor (Rattus norvegicus, UniProt P33535); test: Inhibition of [3H]dihydromorphine binding to opioid receptor mu 1 in rat brain cortical membranes.; format: cell membranes, Membrane
Sequence of Mu-type opioid receptor (P33535 whole entry): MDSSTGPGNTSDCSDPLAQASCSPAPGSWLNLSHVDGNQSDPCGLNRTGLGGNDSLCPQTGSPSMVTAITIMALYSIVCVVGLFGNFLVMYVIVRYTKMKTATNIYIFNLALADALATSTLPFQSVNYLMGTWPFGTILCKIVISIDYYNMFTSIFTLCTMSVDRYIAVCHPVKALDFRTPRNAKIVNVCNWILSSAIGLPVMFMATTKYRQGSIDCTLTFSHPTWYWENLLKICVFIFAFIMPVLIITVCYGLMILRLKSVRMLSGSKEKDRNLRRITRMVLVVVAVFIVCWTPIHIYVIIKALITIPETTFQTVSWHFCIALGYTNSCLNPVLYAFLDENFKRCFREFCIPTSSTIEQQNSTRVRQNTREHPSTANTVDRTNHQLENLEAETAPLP
How it was run: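 Rat brain without cerebellum membranes incubated 30 min at 25 °C with 0.5 nmol/L [3H]dihydromorphine. Binding stopped by rapid filtration; filter radioactivity counted by scintillation. Ki from computer-aided curve fitting.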

[4] = test system: Mus musculus; test: The ID50 value represent the effective dose at which half of the mice were protected against the lethality induced by 200 mg/kg NMDA; format: functional; details: read-out: ID50 (the source's name); how it was run: as §1
[5] = test system: Mus musculus; test: The ID50 values represent the effective dose at which half of the mice were protected against the lethality induced by 200 mg/kg NMDA; format: functional; details: read-out: ID50 (the source's name); how it was run: as §1

## CC[C@H](CN1CC[C@]2(C)c3cc(O)ccc3C[C@@H]1[C@H]2C)OC
[1]
  ED50: 3 mg/kg
[2]
  Ki: 557 nM

## CO[C@@H](C)CN1CC[C@@]2(C)c3ccc(O)cc3C[C@@H]1C2(C)C
[1]
  ED50: 2.1 mg/kg
[2]
  Ki: 7.1 nM
[3]
  Ki: 18.2 nM

## CCCN1CC[C@]2(C)c3cc(O)ccc3C[C@@H]1[C@@H]2C
[1]
  ED50: > 30 mg/kg
[2]
  Ki: 588 nM

## CO[C@H](C)CN1CC[C@@]2(C)c3ccc(O)cc3C[C@@H]1C2(C)C
[1]
  ED50: 0.4 mg/kg
[2]
  Ki: 4.5 nM
[3]
  Ki: 3400 nM

## CCC[C@@H](CN1CC[C@]2(C)c3cc(O)ccc3C[C@@H]1[C@H]2C)OC
[2]
  Ki: 490 nM

## CO[C@H](C)CN1CC[C@]2(C)c3cc(O)ccc3C[C@@H]1[C@@H]2C
[1]
  ED50: 7.2 mg/kg
[2]
  Ki: 248 nM
[3]
  Ki: 146 nM

## CO[C@@H](C)CN1CC[C@@]2(C)c3cc(O)ccc3C[C@H]1[C@@H]2C
[2]
  Ki: > 100000 nM

## CO[C@@H](C)CN1CC[C@@]2(C)c3ccccc3C[C@@H]1C2(C)C
[1]
  ED50: 23 mg/kg
[2]
  Ki: 15.8 nM
[3]
  Ki: 144 nM

## CCO[C@H](C)CN1CC[C@]2(C)c3cc(O)ccc3C[C@@H]1[C@@H]2C
[2]
  Ki: 1840 nM

## C=CCN1CC[C@@]2(C)c3cc(O)ccc3C[C@H]1[C@H]2C
[1]
  ED50: 8.2 mg/kg
[2]
  Ki: 1210 nM

## CO[C@H](C)CN1CC[C@@]2(C)c3cc(O)ccc3C[C@H]1[C@@H]2C
[1]
  ED50: > 30 mg/kg
[2]
  Ki: 76600 nM
[3]
  Ki: 34800 nM

## CO[C@H](C)CN1CC[C@]2(C)c3cc(O)ccc3C[C@H]1C2(C)C
[2]
  Ki: 13900 nM
[3]
  Ki: 14000 nM

## CO[C@H](C)CN1CC[C@@]2(C)c3ccccc3C[C@@H]1C2(C)C
[2]
  Ki: 29.9 nM
[3]
  Ki: 42300 nM
[4]
  ED50: 6.8 mg/kg

## CO[C@H](C)CN1CC[C@]2(C)c3cc(O)ccc3C[C@@H]1[C@H]2C
[1]
  ED50: 0.9 mg/kg
[2]
  Ki: 195 nM
[3]
  Ki: 212 nM

## C=CCN1CCC2(C)c3c(O)cccc3CC1C2(C)C (configuration not stated)
[1]
  ED50: 1.7 mg/kg
[2]
  Ki: 106 nM

## COC(C)(C)CN1CC[C@]2(C)c3cc(O)ccc3C[C@@H]1[C@@H]2C
[1]
  ED50: 2.9 mg/kg
[2]
  Ki: 281 nM
[3]
  Ki: 5.6 nM

## CCO[C@@H](C)CN1CC[C@]2(C)c3cc(O)ccc3C[C@@H]1[C@@H]2C
[2]
  Ki: 1150 nM

## CO[C@H](C)CN1CC[C@@]2(C)c3cc(O)ccc3C[C@H]1[C@H]2C
[1]
  ED50: > 30 mg/kg
[2]
  Ki: 9550 nM
[3]
  Ki: 18400 nM

## CO[C@@H](C)CN1CC[C@@]2(C)c3c(O)cccc3C[C@@H]1C2(C)C
[1]
  ED50: 0.8 mg/kg
[2]
  Ki: 15 nM
[3]
  Ki: 20.9 nM

## COC(C)(C)CN1CC[C@]2(C)c3cc(O)ccc3C[C@@H]1[C@H]2C
[1]
  ED50: 5.5 mg/kg
[2]
  Ki: 221 nM

## CO[C@H](C)CN1CC[C@]2(C)c3ccc(O)cc3C[C@H]1C2(C)C
[2]
  Ki: 545 nM

## CCC[C@H](CN1CC[C@]2(C)c3cc(O)ccc3C[C@@H]1[C@H]2C)OC
[2]
  Ki: 1840 nM

## CO[C@@H](C)CN1CC[C@]2(C)c3cc(O)ccc3C[C@H]1C2(C)C
[1]
  ED50: > 30 mg/kg
[2]
  Ki: 50400 nM
[3]
  Ki: 6020 nM

## C=CCN1CCC2(C)c3cc(O)ccc3CC1C2(C)C (configuration not stated)
[1]
  ED50: 4.7 mg/kg
[2]
  Ki: 380 nM

## CO[C@H](C)CN1CC[C@@]2(C)c3c(O)cccc3C[C@@H]1C2(C)C
[1]
  ED50: 0.5 mg/kg
[2]
  Ki: 34 nM
[3]
  Ki: 11400 nM

## CCCN1CC[C@@]2(C)c3cc(O)ccc3C[C@H]1[C@H]2C
[1]
  ED50: > 30 mg/kg
[2]
  Ki: 2850 nM

## CO[C@@H](C)CN1CC[C@@]2(C)c3cc(O)ccc3C[C@@H]1C2(C)C
[1]
  ED50: 0.2 mg/kg
[2]
  Ki: 5.6 nM
[3]
  Ki: 1.6 nM

## C=CCN1CCC2(C)c3cccc(O)c3CC1C2(C)C (configuration not stated)
[1]
  ED50: 10.4 mg/kg
[2]
  Ki: 630 nM

## CO[C@H](C)CN1CC[C@@]2(C)c3cc(O)ccc3C[C@@H]1C2(C)C
[1]
  ED50: 0.7 mg/kg
[2]
  Ki: 12.4 nM
[3]
  Ki: 108 nM

## CO[C@@H](C)CN1CC[C@]2(C)c3cc(O)ccc3C[C@@H]1[C@H]2C
[1]
  ED50: 0.6 mg/kg
[2]
  Ki: 35.7 nM
[3]
  Ki: 3.5 nM

## C=CCN1CCC2(C)c3ccc(O)cc3CC1C2(C)C (configuration not stated)
[1]
  ED50: 5 mg/kg
[2]
  Ki: 99 nM

## CO[C@@H](C)CN1CC[C@]2(C)c3ccc(O)cc3C[C@H]1C2(C)C
[1]
  ED50: 81 mg/kg
[2]
  Ki: 685 nM
[3]
  Ki: 1340 nM

## CS[C@H](C)CN1CC[C@]2(C)c3cc(O)ccc3C[C@@H]1[C@H]2C
[2]
  Ki: 406 nM
[3]
  Ki: 236 nM

## CC[C@@H](CN1CC[C@]2(C)c3cc(O)ccc3C[C@@H]1[C@H]2C)OC
[1]
  ED50: 0.3 mg/kg
[2]
  Ki: 66 nM

## CO[C@H](C)CN1CC[C@]2(C)c3c(O)cccc3C[C@H]1C2(C)C
[2]
  Ki: 364 nM

## CCO[C@H](C)CN1CC[C@]2(C)c3cc(O)ccc3C[C@@H]1[C@H]2C
[2]
  Ki: 1290 nM

## CCCN1CC[C@]2(C)c3cc(O)ccc3C[C@@H]1[C@H]2C
[2]
  Ki: 373 nM

## C[C@@H]1[C@H]2Cc3ccc(O)cc3[C@@]1(C)CCN2C[C@@H](C)O
[2]
  Ki: 425 nM

## CS[C@@H](C)CN1CC[C@]2(C)c3cc(O)ccc3C[C@@H]1[C@@H]2C
[1]
  ED50: 1.7 mg/kg
[2]
  Ki: 223 nM
[3]
  Ki: 3.2 nM

## CO[C@@H](C)CN1CC[C@@]2(C)c3cc(O)ccc3C[C@H]1[C@H]2C
[1]
  ED50: > 30 mg/kg
[2]
  Ki: 22000 nM
[3]
  Ki: 5300 nM

## CS[C@H](C)CN1CC[C@]2(C)c3cc(O)ccc3C[C@@H]1[C@@H]2C
[2]
  Ki: 1090 nM
[3]
  Ki: 7.7 nM

## C=CCN1CC[C@]2(C)c3cc(O)ccc3C[C@@H]1[C@@H]2C
[1]
  ED50: > 30 mg/kg
[2]
  Ki: 1500 nM

## COCCCN1CC[C@]2(C)c3cc(O)ccc3C[C@@H]1[C@@H]2C
[5]
  ED50: > 30 mg/kg
[2]
  Ki: 991 nM

## CCCN1CC[C@@]2(C)c3cc(O)ccc3C[C@H]1[C@@H]2C
[2]
  Ki: 43600 nM

## CCO[C@@H](C)CN1CC[C@]2(C)c3cc(O)ccc3C[C@@H]1[C@H]2C
[2]
  Ki: 1260 nM

## CO[C@@H](C)CN1CC[C@]2(C)c3cc(O)ccc3C[C@@H]1[C@@H]2C
[1]
  ED50: 2.3 mg/kg
[2]
  Ki: 234 nM
[3]
  Ki: 1 nM

## CS[C@@H](C)CN1CC[C@]2(C)c3cc(O)ccc3C[C@@H]1[C@H]2C
[1]
  ED50: 2.1 mg/kg
[2]
  Ki: 83 nM
[3]
  Ki: 97 nM
